Measured values as given in ChEMBL document CHEMBL1123228, “Enantiomers of 3-(3,4-dihydroxyphenyl)- and 3-(3-hydroxyphenyl)-N-n-propylpiperidine: central pre- and postsynaptic dopaminergic effects and pharmacokinetics” (J Med Chem, 1986).

Experiments:
[1] = Michaelis-Menten constant was measured against adenylate cyclase stimulation of cAMP formation in striatal homogenates; assay type: ADME, tissue-based; conditions: tissue homogenate
[2] = system: Rattus norvegicus; assay: Motor activity effect in reserpinized rat with tropolone pretreatment at 5 umol/kg, sc expressed as accumulation counts 0-30 min after treatment; assay type: functional
Method in brief: (§1)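 Male Sprague-Dawley rats given reserpine 5 mg/kg ip 18 h before; some also given tropolone 50 mg/kg 30 min before. Compound given sc in the neck, or ip where stated. Locomotion recorded by photocell motility meters, one rat per cage, as accumulated counts over 0–30 min, mean ± SEM.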

[3] = system: Rattus norvegicus; assay: Presynaptic activity at the level of DA metabolism was determined at dose 45 umol/kg on striatal level of HVA; assay type: functional
Method in brief: (§2)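 Female Wistar rats given 45 μmol/kg sc; striatal DOPAC and HVA measured by HPLC with electrochemical detection, compared with saline controls by Student's t test.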

[4] = species: Rattus norvegicus; assay: Dopa accumulation was evaluated in corpus striatum of male Sprague-Dawley rat.; assay type: functional
Method in brief: (§3)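 Male Sprague-Dawley rats, 200–300 g; drug in saline given sc after NSD 1015 decarboxylase inhibition; Dopa measured by HPLC with electrochemical detection. Dose-response curves from four to six dose levels per substance and brain area; ED50 estimated as the dose giving half-maximal decrease of Dopa level.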

[5] = system: Rattus norvegicus; assay: Level of compound in rat striatum by pretreatment of tropolone (50 mg/kg, ip, 30min) at dose 8 umol/kg; assay type: functional, organism-based
Method in brief: (§4)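 Female Wistar rats (170–200 g), compound sc in saline (1 mL/kg), killed 60 min later, with or without tropolone (50 mg/kg ip) before dosing. Striatum, cerebellum and cortex were extracted in perchloric acid, cleaned on Sephadex G10 and analysed by HPLC-ECD (pH 4.0, 15% methanol, 600 mV). Recovery-corrected, n = 3.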

[6] = system: Rattus norvegicus; assay: Level of compound in rat cortex at dose 40 umol/kg; assay type: functional, organism-based; method in brief: as §4
[7] = system: Rattus norvegicus; assay: Level of compound in rat striatum in the absence of tropolone at dose 40 umol/kg; assay type: functional, organism-based; method in brief: as §4
[8] = system: Rattus norvegicus; assay: Level of compound in rat cerebellum in the absence of tropolone at dose 8 umol/kg; assay type: functional, organism-based; method in brief: as §4
[9] = target: D(2) dopamine receptor (Rattus norvegicus, UniProt P61169); assay: In vitro affinity against Dopamine receptor D2 using [3H]DP-5,6-ADTN radioligand in rat striatal homogenate.
D(2) dopamine receptor, sequence (P61169 whole entry): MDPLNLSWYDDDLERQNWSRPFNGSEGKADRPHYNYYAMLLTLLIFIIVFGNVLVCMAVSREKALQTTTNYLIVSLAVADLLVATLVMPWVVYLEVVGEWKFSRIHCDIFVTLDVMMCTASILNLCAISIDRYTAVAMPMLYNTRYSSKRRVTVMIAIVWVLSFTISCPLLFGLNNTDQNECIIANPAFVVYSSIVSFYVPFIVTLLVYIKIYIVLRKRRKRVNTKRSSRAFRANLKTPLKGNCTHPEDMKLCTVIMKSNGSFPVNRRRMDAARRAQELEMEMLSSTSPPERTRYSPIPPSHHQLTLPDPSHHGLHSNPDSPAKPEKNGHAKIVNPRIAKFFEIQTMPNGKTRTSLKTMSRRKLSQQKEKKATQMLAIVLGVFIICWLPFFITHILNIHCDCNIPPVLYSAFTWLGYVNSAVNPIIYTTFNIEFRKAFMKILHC

[10] = system: Rattus norvegicus; assay: Presynaptic activity at the level of DA metabolism was determined at dose 45 umol/kg on striatal level of DOPAC; assay type: functional; method in brief: as §2
[11] = system: Rattus norvegicus; assay: Level of compound in rat cerebellum by pretreatment of tropolone (50 mg/kg, ip, 30min) at dose 40 umol/kg; assay type: functional, organism-based; method in brief: as §4
[12] = system: catechol-O-methyl transferase; assay: Michaelis-Menten constant was measured for O-methylation (probably meta) by catechol-O-methyl transferase; assay type: ADME
Method in brief: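 Crude rat liver COMT (105000g supernatant) at 37°C for 15 min with 0.1–0.00125 mM substrate, S-adenosyl-L-methionine, 10 mM MgCl2 and 50 mM phosphate pH 7.4 (final). Reaction stopped with perchloric acid; O-methyl product measured by HPLC-ECD. Km from Lineweaver-Burk plots, four experiments, each concentration in triplicate.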

[13] = system: Rattus norvegicus; assay: Level of compound in rat striatum by pretreatment of tropolone (50 mg/kg, ip, 30min) at dose 40 umol/kg; assay type: functional, organism-based; method in brief: as §4
[14] = system: Rattus norvegicus; assay: Level of compound in rat cortex by pretreatment of tropolone (50 mg/kg, ip, 30min) at dose 8 umol/kg; assay type: functional, organism-based; method in brief: as §4
[15] = system: Rattus norvegicus; assay: Level of compound in rat cerebellum in the absence of tropolone at dose 40 umol/kg; assay type: functional, organism-based; method in brief: as §4
[16] = system: Rattus norvegicus; assay: Level of compound in rat cortex by pretreatment of tropolone (50 mg/kg, ip, 30min) at dose 40 umol/kg; assay type: functional, organism-based; method in brief: as §4
[17] = target: D(1A) dopamine receptor (Rattus norvegicus, UniProt P18901); assay: In vitro affinity against Dopamine receptor D1 using [3H]SCH-23390 radioligand in rat striatal homogenate.
D(1A) dopamine receptor, sequence (P18901 whole entry): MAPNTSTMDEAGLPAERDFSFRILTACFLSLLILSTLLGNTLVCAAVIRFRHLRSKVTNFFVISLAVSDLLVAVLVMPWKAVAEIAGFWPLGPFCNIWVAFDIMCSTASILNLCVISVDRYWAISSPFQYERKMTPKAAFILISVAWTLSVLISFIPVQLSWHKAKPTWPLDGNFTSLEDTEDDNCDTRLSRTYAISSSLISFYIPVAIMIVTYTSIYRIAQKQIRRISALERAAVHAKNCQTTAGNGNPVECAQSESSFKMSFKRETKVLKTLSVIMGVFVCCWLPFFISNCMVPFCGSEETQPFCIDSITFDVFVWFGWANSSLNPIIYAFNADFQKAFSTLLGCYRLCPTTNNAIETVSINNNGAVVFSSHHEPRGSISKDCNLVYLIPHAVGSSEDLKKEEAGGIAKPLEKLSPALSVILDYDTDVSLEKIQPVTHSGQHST

[18] = species: Rattus norvegicus; assay: Maximal cAMP production in rat striatal homogenates.; assay type: functional
Method in brief: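 cAMP formation in rat striatal homogenates was read with an automated adenylate cyclase assay.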

[19] = system: Rattus norvegicus; assay: Level of compound in rat striatum at dose 8 umol/kg; assay type: functional, organism-based; method in brief: as §4
[20] = system: Rattus norvegicus; assay: Level of compound in rat cortex in the absence of tropolone at dose 40 umol/kg; assay type: functional, organism-based; method in brief: as §4
[21] = system: Rattus norvegicus; assay: Level of compound in rat cortex at dose 8 umol/kg; assay type: functional, organism-based; method in brief: as §4
[22] = system: Rattus norvegicus; assay: Level of compound in rat cerebellum by pretreatment of tropolone (50 mg/kg, ip, 30min) at dose 8 umol/kg; assay type: functional, organism-based; method in brief: as §4
[23] = species: Rattus norvegicus; assay: Dopa accumulation was evaluated in limbic system of male Sprague-Dawley rat.; assay type: functional; method in brief: as §3
[24] = system: Rattus norvegicus; assay: Level of compound in rat striatum at dose 40 umol/kg; assay type: functional, organism-based; method in brief: as §4
[25] = system: Rattus norvegicus; assay: Level of compound in rat cerebellum at dose 40 umol/kg; assay type: functional, organism-based; method in brief: as §4
[26] = system: Rattus norvegicus; assay: Level of compound in rat cortex in the absence of tropolone at dose 8 umol/kg; assay type: functional, organism-based; method in brief: as §4
[27] = Ratio of Vmax/Km was measured; assay type: ADME
Method in brief: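 Crude COMT from rat liver (KCl homogenate, 105000g supernatant). Incubated at 37 °C in 50 mM phosphate buffer pH 7.4 with 10 mM MgCl2, S-adenosyl-L-methionine ([…] as printed), and substrate at 0.1–0.00125 mM (final concentrations), 15 min. Stopped with perchloric acid; the O-methylated product was measured by HPLC-electrochemical detection. Km and Vmax from Lineweaver-Burk plots of four experiments, each concentration run in triplicate.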

[28] = system: Rattus norvegicus; assay: Level of compound in rat cerebellum at dose 8 umol/kg; assay type: functional, organism-based; method in brief: as §4
[29] = system: Rattus norvegicus; assay: Motor activity effect in reserpinized rat at 50 umol/kg, sc expressed as accumulation counts 0-30 min after treatment; assay type: functional; method in brief: as §1

## NCCc1ccc(O)c(O)c1 [DOPAMINE]
[1]
  Km: 7.8 µM

## CCCN1CCC[C@@H](c2ccc(O)c(O)c2)C1
[2]
  Motor activity: 69
[3]
  Control: 65%
[4]
  ED50: 8.2 µmol/kg
[5]
  Level: 2540 pmol/g
[6]
  Level: 17000 pmol/g
[7]
  Level: 61 pmol/g
[8]
  Level: 10 pmol/g
[9]
  Ki: 0.012 µM
[10]
  Control: 83%
[11]
  Level: 9330 pmol/g
[12]
  Km: 77 µM
[13]
  Level: 9720 pmol/g
[14]
  Level: 3250 pmol/g
[15]
  Level: 63 pmol/g
[16]
  Level: 13200 pmol/g
[17]
  Ki: 13.5 µM
[18]
  Production (pM (mg of protein)-1): 138
[19]
  Level: 2330 pmol/g
[20]
  Level: 167 pmol/g
[21]
  Level: 3410 pmol/g
[22]
  Level: 2290 pmol/g
[23]
  ED50: 8.5 µmol/kg
[1]
  Km: 21 µM
[24]
  Level: 10300 pmol/g
[25]
  Level: 9160 pmol/g
[26]
  Level: 16 pmol/g
[27]
  Ratio: 485
[28]
  Level: 2020 pmol/g
[29]
  Motor activity: 78
